What was measured:
Human betaherpesvirus 5 = experiment: Inhibition of human cytomegalovirus (HCMV) in plaque reduction assay; type: functional, organism-based
In short: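 HCMV Towne strain (plaque-purified P0) plaque reduction in HFF monolayers in MEM(E) with 10% FBS. Inoculum held about 50 PFU, with compound dissolved in the overlay medium. IC50 came from linear regression of percent inhibition against log concentration, with ganciclovir or acyclovir positive controls in every set; two to five experiments.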

Neoplastic cell line = experiment: Compound was evaluated for cytotoxic activity against KB cells.; type: functional, cell-based; details: Homo sapiens
In short: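 KB cells grown in MEM(H) + 5% FBS. Compound effects measured on radiolabelled precursor incorporation into DNA, RNA and protein. IC50s from linear regression of percent inhibition vs log concentration. The three IC50s were averaged, with 2–5 experiments averaged. Runs rejected if the acyclovir/ganciclovir control deviated >1.5 SD from its mean.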

Mus musculus [1] = experiment: Compound was evaluated for mean day of death at 5.6 mg/kg at 6 h; type: functional
In short: (§1)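 Three-week-old female Swiss Webster mice inoculated ip with 2×10^5 PFU MCMV Smith strain. Groups of 15 dosed ip twice daily for 5 days, starting 6, 24 or 48 h post-inoculation. Held 21 days with daily mortality checks. Final mortality and mean day of death (dying animals) computed. Mortality versus placebo by Fisher Exact Test, MDD by Mann–Whitney U-rank test.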

Mus musculus [2] = experiment: Compound was evaluated for 15 mice treated ip twice daily for 5 days at a dose of 16.7 mg/kg at 48 hr followed (MCMV) virus inoculation; type: functional; details: route intraperitoneal; in short: as §1
Homo sapiens = species: Homo sapiens; experiment: Inhibition of AD169 strain human cytomegalo virus (HCMV) in human foreskin fibroblasts cell lines was determined by plaque assay; type: functional, organism-based; details: Fibroblast
In short: (§2)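 Plaque reduction used MCMV Smith in primary mouse embryo fibroblasts, HCMV AD169 in low-passage HFF, and HSV-1 E-377 and HSV-2 MS in MEF, rabbit kidney or HFF. IC50 was determined against untreated controls; two or more experiments.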

Mus musculus [3] = experiment: Compound was evaluated for mean day of death at 5.6 mg/kg at 48 h; type: functional; in short: as §1
Mus musculus [4] = experiment: Compound was evaluated for 15 mice treated ip twice daily for 5 days at a dose of 50 mg/kg followed (MCMV) virus inoculation; type: functional; details: route intraperitoneal
Mus musculus [5] = experiment: Compound was evaluated for 15 mice treated ip twice daily for 5 days at a dose of 5.6 mg/kg at 6 hr followed (MCMV) virus inoculation; type: functional; details: route intraperitoneal; in short: as §1
[6] = Cytotoxicity of HCMV in human foreskin fibroblasts cells; type: functional, cell-based; details: Fibroblast
In short: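 Visual cytotoxicity was scored in uninfected cells of the same host monolayers used for the plaque assays, on a 0 to 4+ scale at 35- and 60-fold magnification, at the time plaques were counted.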

Mus musculus [7] = experiment: Compound was evaluated for 15 mice treated ip twice daily for 5 days at a dose of 50 mg/kg at 6 hr followed (MCMV) virus inoculation; type: functional; details: route intraperitoneal; in short: as §1
Mus musculus [8] = experiment: Compound was evaluated for 15 mice treated ip twice daily for 5 days at a dose of 1.9 mg/kg at 6 hr followed (MCMV) virus inoculation; type: functional; details: route intraperitoneal; in short: as §1
Mus musculus [9] = species: Mus musculus; experiment: Cytotoxicity of human simplex virus type 1 in mouse embryo fibroblasts cells; details: Fibroblast
Mus musculus [10] = experiment: Compound was evaluated for percent mortality of mice inoculated with murine cytomegalovirus at a concentration of 5.6 mg/kg at 48 h; type: ADME, organism-based; set-up: dose 5.6 mg/kg; details: in vivo
In short: (§3)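 Three-week-old female Swiss Webster mice infected ip with 2×10^5 PFU MCMV Smith strain; groups of 15 given drug ip twice daily for 5 days, starting 6, 24 or 48 h after inoculation. Toxicity controls received drug without virus. Mortality followed daily for 21 days; final mortality compared with placebo by Fisher Exact Test.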

L1210 = experiment: In vitro inhibition of L1210 cell growth.; type: functional, Mus musculus; set-up: concentration or dose not given beside the values
In short: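 Murine L1210 leukemia cells in static suspension culture in Fischer's medium with compound for 4 days. Growth rate is the ratio of control to treated population doubling time; where the rate changed, the final rate was used. IC50 is the concentration giving 50% of control growth rate; single-concentration value at 100 μM.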

Mus musculus [11] = experiment: Compound was evaluated for percent mortality of mice inoculated with murine cytomegalovirus at a concentration of 1.9 mg/kg at 48 h; type: organism-based; set-up: dose 1.9 mg/kg; details: in vivo; in short: as §1
Human alphaherpesvirus 1 = experiment: Inhibition of herpes simplex virus (HSV-1) in yield reduction assay; type: functional, organism-based
Mus musculus [12] = experiment: Compound was evaluated for percent mortality of mice inoculated with murine cytomegalovirus at a concentration of 16.7 mg/kg at 48 h; type: organism-based; set-up: dose 16.7 mg/kg; details: in vivo; in short: as §1
[13] = Inhibition of herpes simplex virus type 1(HSV-1) in monkey kidney cell was determined by plaque assay; type: functional, cell-based; details: Cercopithecidae
In short: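 HSV-1 S-148 strain plaque reduction in BSC-1 monkey kidney monolayers, with about 100 PFU inoculum and compound dissolved in the overlay medium. IC50 came from linear regression of percent inhibition against log concentration, with a positive control in each set.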

[14] = Inhibition of herpes simplex virus type 1(HSV-1) in mouse embryo fibroblasts cell lines was determined by plaque assay; details: Fibroblast
Mus musculus [15] = experiment: Compound was evaluated for mean day of death at 16.7 mg/kg at 6 h; type: functional; in short: as §1
Mus musculus [16] = experiment: Compound was evaluated for percent mortality of mice inoculated with murine cytomegalovirus at a concentration of 5.6 mg/kg at 6 h; type: ADME, organism-based; set-up: dose 5.6 mg/kg; details: in vivo; in short: as §3
Mus musculus [17] = experiment: Compound was evaluated for 15 mice treated ip twice daily for 5 days at a dose of 1.9 mg/kg at 24 hr followed (MCMV) virus inoculation; type: functional; details: route intraperitoneal; in short: as §1
Mus musculus [18] = experiment: Compound was evaluated for 15 mice treated ip twice daily for 5 days at a dose of 1.9 mg/kg at 48 hr followed (MCMV) virus inoculation; type: functional; details: route intraperitoneal; in short: as §1
Mus musculus [19] = experiment: Compound was evaluated for percent mortality of mice inoculated with murine cytomegalovirus at a concentration of 50 mg/kg at 48 h; type: ADME, organism-based; set-up: dose 50 mg/kg; details: in vivo; in short: as §3
Mus musculus [20] = species: Mus musculus; experiment: Inhibition of murine cytomegalo virus in mouse embryo fibroblasts cell lines was determined by plaque assay; type: functional, organism-based; details: Fibroblast; in short: as §2
Mus musculus [21] = species: Mus musculus; experiment: Inhibition of herpes simplex virus […](HSV-2) in mouse embryo fibroblasts cell lines was determined by plaque assay; type: functional, organism-based; details: Fibroblast; in short: as §2
Mus musculus [22] = experiment: Compound was evaluated for 15 mice treated ip twice daily for 5 days at a dose of 50 mg/kg at 24 h followed (MCMV) virus inoculation; type: functional; details: route intraperitoneal; in short: as §1
Mus musculus [23] = experiment: Compound was evaluated for 15 mice treated ip twice daily for 5 days at a dose of 5.6 mg/kg at 24 hr followed (MCMV) virus inoculation; type: functional; details: route intraperitoneal; in short: as §1
Mus musculus [24] = experiment: Compound was evaluated for percent mortality of mice inoculated with murine cytomegalovirus at a concentration of 5.6 mg/kg; drug toxicity control; type: functional; in short: as §3
Mus musculus [25] = experiment: Compound was evaluated for percent mortality of mice inoculated with murine cytomegalovirus at a concentration of 5.6 mg/kg at 24 h; type: ADME, organism-based; set-up: dose 5.6 mg/kg; details: in vivo; in short: as §3
[26] = Compound was evaluated for cytotoxic activity against BSC cells; type: functional, cell-based; details: Cercopithecidae
In short: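 Visual cytotoxicity in uninfected areas of plaque-reduction cultures. HFF cells grown in MEM(E) + 10% FBS for HCMV (Towne) assays; BSC-1 cells for HSV-1 (S-148) assays. Drug in overlay medium. Cytopathology scored 0 to 4+ at 35- and 60-fold magnification on the staining day.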

[27] = Compound was evaluated for percent mortality of mice inoculated with murine cytomegalovirus at a concentration of 1.9 mg/kg; drug toxicity control; type: organism-based; set-up: dose 1.9 mg/kg; details: mouse, in vivo
In short: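 Drug toxicity control: uninfected three-week-old female Swiss Webster mice, groups of 15, dosed ip twice daily for 5 days. Held 21 days with daily mortality checks. Final mortality and mean day of death for animals that died were calculated.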

## Nc1ncnc2c1c(Br)cn2COC(CO)CO
Human betaherpesvirus 5
  IC50: 1900 nM
Human betaherpesvirus 5; Human betaherpesvirus 5
  IC50: 1600 nM
Neoplastic cell line
  IC50: > 100000 nM
Mus musculus [1]
  MDD: 8
Mus musculus [2]
  Activity: 13
Homo sapiens
  IC50: 600 nM
Mus musculus [3]
  MDD: 5.5
Mus musculus [4]
  Activity: 0
Mus musculus [5]
  Activity: 1
[6]
  IC50: > 100000 nM
Mus musculus [7]
  Activity: 9
Mus musculus [8]
  Activity: 5
Mus musculus [9]
  IC50: > 158000 nM
Mus musculus [10]
  Mortality: 40%
L1210
  Activity: 0%
Mus musculus [11]
  Mortality: 67%
Human alphaherpesvirus 1
  IC90: 17000 nM
Mus musculus [12]
  Mortality: 87%
[13]
  IC50: 2000 nM
[14]
  IC50: 1900 nM
Mus musculus [15]
  MDD: 8.7
Mus musculus [16]
  Mortality: 7%
Mus musculus [17]
  Activity: 9
Mus musculus [18]
  Activity: 10
Mus musculus [19]
  Mortality: 87%
Mus musculus [20]
  IC50: 30 nM
Mus musculus [21]
  IC50: 1900 nM
Mus musculus [22]
  Activity: 14
Mus musculus [23]
  Activity: 3
Mus musculus [24]
  mortality at 5.6 mg/kg: 0%
Mus musculus [25]
  Mortality: 20%
[26]
  IC50: > 100000 nM
[27]
  Mortality: 0%

Reference: ChEMBL document CHEMBL1124846, “Synthesis, antiproliferative, and antiviral activity of certain 4-substituted and 4,5-disubstituted 7-[(1,3-dihydroxy-2-propoxy)methyl]pyrrolo[2,3-d]pyrimidines” (J Med Chem, 1990)
